ChEMBL document CHEMBL1153637, “Identification and optimisation of a novel series of pyrimidine based cyclooxygenase-2 (COX-2) inhibitors. Utilisation of a biotransformation approach” (Bioorg Med Chem Lett, 2009)
pIC50: −log10 of the molar value. Active and inactive are the calls of the source. No cut-off for these calls is given here.

Tests used:
Homo sapiens = species on record: Homo sapiens; test: Selectivity ratio of IC50 for human COX1 to IC50 for human COX2
How it was run: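 Ratio of the COX-1 IC50 to the COX-2 IC50. Both IC50s are for inhibition of PGE2 production by COS cells stably expressing human COX-1 or human COX-2, after stimulation with arachidonic acid.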

[1] = biological target: T1, Prostaglandin G/H synthase 1 (Homo sapiens, UniProt P23219); test: Inhibition of human COX1 expressed in african green monkey COS cells assessed as inhibition of arachidonic acid-stimulated PGE2 production by enzyme immunoassay; assay type: cell-based
[2] = biological target: T2, Prostaglandin G/H synthase 2 (Homo sapiens, UniProt P35354); test: Inhibition of human COX2 expressed in african green monkey COS cells assessed as inhibition of arachidonic acid-stimulated PGE2 production by enzyme immunoassay; assay type: cell-based
T2 sequence (P35354 whole entry): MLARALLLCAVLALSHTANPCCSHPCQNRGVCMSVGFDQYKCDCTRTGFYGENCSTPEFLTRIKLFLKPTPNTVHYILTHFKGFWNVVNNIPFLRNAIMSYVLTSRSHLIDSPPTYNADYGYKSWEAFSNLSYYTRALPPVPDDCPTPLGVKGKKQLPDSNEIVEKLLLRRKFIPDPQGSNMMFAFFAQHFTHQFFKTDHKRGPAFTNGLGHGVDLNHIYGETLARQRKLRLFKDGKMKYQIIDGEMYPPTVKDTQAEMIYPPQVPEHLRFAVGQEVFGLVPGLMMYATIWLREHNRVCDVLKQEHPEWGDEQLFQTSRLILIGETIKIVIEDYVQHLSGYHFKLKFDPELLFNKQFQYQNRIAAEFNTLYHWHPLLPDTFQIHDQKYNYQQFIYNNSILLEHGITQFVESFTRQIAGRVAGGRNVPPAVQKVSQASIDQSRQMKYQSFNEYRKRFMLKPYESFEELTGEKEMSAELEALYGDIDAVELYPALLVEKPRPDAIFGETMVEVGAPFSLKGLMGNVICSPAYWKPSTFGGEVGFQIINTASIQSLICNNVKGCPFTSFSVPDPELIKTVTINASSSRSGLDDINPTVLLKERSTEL

Rattus norvegicus = species on record: Rattus norvegicus; test: Antiinflammatory activity in Freund's complete adjuvant-induced rat inflammatory pain model assessed as change in weight bearing ability on inflamed paw pretreated 1 hr before and measured 6 hrs after FCA challenge; assay type: functional
[3] = biological target: T1, Prostaglandin G/H synthase 1; test: Inhibition of human COX1 expressed in african green monkey COS cells assessed as inhibition of arachidonic acid-stimulated PGE2 production upto 100 uM by enzyme immunoassay; assay type: cell-based
How it was run: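 COS cells stably expressing human COX-1 were stimulated with arachidonic acid, and PGE2 production was measured. IC50 was taken as the concentration inhibiting PGE2 output.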

T1 sequence (P23219 whole entry): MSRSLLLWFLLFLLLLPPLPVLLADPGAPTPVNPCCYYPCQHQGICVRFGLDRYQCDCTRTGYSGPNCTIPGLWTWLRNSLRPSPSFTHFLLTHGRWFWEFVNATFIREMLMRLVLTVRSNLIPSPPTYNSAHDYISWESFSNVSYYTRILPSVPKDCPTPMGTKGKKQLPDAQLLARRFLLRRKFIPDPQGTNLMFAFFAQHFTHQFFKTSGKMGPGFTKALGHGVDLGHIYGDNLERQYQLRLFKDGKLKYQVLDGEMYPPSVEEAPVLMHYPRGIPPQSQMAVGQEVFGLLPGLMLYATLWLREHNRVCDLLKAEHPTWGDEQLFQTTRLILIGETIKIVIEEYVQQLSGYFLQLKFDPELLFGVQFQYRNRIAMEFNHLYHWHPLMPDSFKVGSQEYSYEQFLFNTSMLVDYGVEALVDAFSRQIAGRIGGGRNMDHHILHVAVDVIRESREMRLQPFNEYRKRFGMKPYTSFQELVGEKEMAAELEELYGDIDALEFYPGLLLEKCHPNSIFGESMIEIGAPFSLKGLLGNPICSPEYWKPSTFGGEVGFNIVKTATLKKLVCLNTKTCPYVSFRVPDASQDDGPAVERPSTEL

Ratio IC50 (Homo sapiens)	pIC50 [1]	pIC50 [2]	Activity [3]	Structure (SMILES)	ED50 (Rattus norvegicus) [mg/kg]
> 457	< 4.28	6.94		CS(=O)(=O)c1ccc(-c2cnc(Cc3ccc(F)cc3F)nc2-c2ccc(F)cc2)cc1	
	< 4.00	< 5.14		CS(=O)(=O)c1ccc(-c2cnc(Sc3ccccc3)nc2-c2ccc(F)cc2)cc1	
8.8	5.00	5.95		CC(C)c1ncc(-c2ccc(S(C)(=O)=O)cc2)c(-c2ccc(F)cc2)n1	
		7.24	inactive	CS(=O)(=O)c1ccc(-c2cnc(C(O)c3ccccc3)nc2-c2ccc(F)cc2)cc1 (configuration not stated)	1.6
> 1780	< 4.00	7.25		CS(=O)(=O)c1ccc(-c2cnc(Nc3ccccc3)nc2-c2ccc(F)cc2)cc1	
5.6	4.53	5.28		CS(=O)(=O)c1ccc(-c2cnc(CCc3ccccc3)nc2-c2ccc(F)cc2)cc1	
> 16	< 4.00	5.20		CS(=O)(=O)c1ccc(-c2cnc(Cc3ccccn3)nc2-c2ccc(F)cc2)cc1	
51	5.36	7.07		CN(c1ccccc1)c1ncc(-c2ccc(S(C)(=O)=O)cc2)c(-c2ccc(F)cc2)n1	
284	5.18	7.64		Cn1cccc1Cc1ncc(-c2ccc(S(C)(=O)=O)cc2)c(-c2ccc(F)cc2)n1	
	< 4.00	< 5.33		CS(=O)(=O)c1ccc(-c2cnc(Oc3ccccc3)nc2-c2ccc(F)cc2)cc1	
> 361	< 4.00	6.56		CS(=O)(=O)c1ccc(-c2cnc(Cc3ccc(F)cc3)nc2-c2ccc(F)cc2)cc1	
> 326	< 4.47	6.98		CS(=O)(=O)c1ccc(-c2cnc(Cc3ccccc3)nc2-c2ccc(F)cc2)cc1	

Structure (SMILES)	Ratio IC50 (Homo sapiens)	pIC50 [1]	pIC50 [2]	Activity [3]	ED50 (Rattus norvegicus) [mg/kg]
CS(=O)(=O)c1ccc(-c2cnc(Cc3ccccc3)[n+]([O-])c2-c2ccc(F)cc2)cc1			6.14		
CS(=O)(=O)c1ccc(-c2cnc(NCc3ccccc3)nc2-c2ccc(F)cc2)cc1	> 145	< 4.00	6.16		
CS(=O)(=O)c1ccc(-c2cnc(Cc3ccccc3O)nc2-c2ccc(F)cc2)cc1			7.37		
CS(=O)(=O)c1ccc(-c2cnc(CC3CCCCC3)nc2-c2ccc(F)cc2)cc1	247	5.53	7.92		
